The subject of test [1] is Quadruplex DNA. Put plainly: Stabilization of 5'-FAM/3'-TAMRA labelled AR1 G-quadruplex oligonucleotide (unknown origin) assessed as change in melting temperature t1/2 at 1 uM after 16 hrs in presence of 100 mM K+ by FRET assay. The test is classed as nucleic-acid assay. In a few lines:
(§1)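 FRET melting: FAM/TAMRA dual-labelled oligos (0.25 μM) folded in 10 mM lithium cacodylate pH 7.4 with 100 mM KCl (95 °C 5 min, cooled 4 h); ligand added at 1 μM final, 16 h room temperature. FAM emission followed 30−95 °C at 1 °C/min; curves normalized 0 to 1, T1/2 at 0.5 fraction.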

Test [2] has as its system Quadruplex DNA. The test is described as follows: Stabilization of 5'-FAM/3'-TAMRA labelled AR3 G-quadruplex oligonucleotide (unknown origin) assessed as change in melting temperature t1/2 at 1 uM after 16 hrs in presence of 100 mM K+ by FRET assay. The test is classed as nucleic-acid assay. In a few lines:
as §1

Test [3] is described as follows: Stabilization of 5'-FAM/3'-TAMRA labelled CTATAGCGCGCTATAG dsDNA (unknown origin) assessed as change in melting temperature t1/2 at 1 uM after 16 hrs in presence of 100 mM K+ by FRET assay. A digest of the protocol:
as §1

In test [4] the target is Quadruplex DNA. The test is described as follows: Binding affinity to 5'-Biotinylated-AR1 G-quadruplex oligonucleotide (unknown origin) by SPR analysis. The class given is nucleic-acid assay. A digest of the protocol: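 SPR on streptavidin chip; 5′-biotinylated oligo folded by heating 95 °C 5 min in 10 mM lithium cacodylate, 150 mM KCl, then immobilized at 30 nM to about 600 RU; empty reference cell. Compound 0.7−400 nM in HEPES-KCl (pH 7.4, 0.15 M KCl, 3 mM EDTA) at 40 °C, 40 μL/min, 260 s contact, 600 s dissociation; glycine pH 2.0 regeneration; steady-state affinity fit; at least two independent runs.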

Test [5] deals with Quadruplex DNA. Put plainly: Binding affinity to 5'-Biotinylated-AR1 G-quadruplex oligonucleotide (unknown origin) by SPR analysis relative to control. The class given is nucleic-acid assay. (SPR reads the build-up and loss of mass on a sensor chip optically.)
In another test the test system is PNT1A. The test is described as follows: Cytotoxicity against human PNT1A cells assessed as reduction in cell viability after 48 hrs by MTS assay. The test is classed as cell-based. A digest of the protocol: (§2)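 Cells kept in RPMI-1640 with 10% fetal calf serum, 37 °C, 5% CO2. Seeded, after 24 h treated with 0.0001, 0.001, 0.01, 0.1, 1 and 10 μM compound (DMSO stocks freshly diluted in medium) for 48 h. MTS added 4 h, absorbance 490 nm; IC50 from curves of % viability inhibition versus DMSO-treated cells against log concentration.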
A general note: Tetrazolium assays rely on reduction of a dye to a coloured formazan, in cell work by metabolically active cells.

The next test relates to DU-145. Put plainly: Cytotoxicity against human DU145 cells assessed as reduction in cell viability after 48 hrs by MTS assay. The class given is functional, cell-based. To be noted: DU-145, 48 h. A digest of the protocol: as §2
In the next test the test system is PC-3. Put plainly: Cytotoxicity against human PC3 cells assessed as reduction in cell viability after 48 hrs by MTS assay. To be noted: PC-3, 48 h. The class given is functional, cell-based. In a few lines:
as §2

In the next test the test system is LNCaP. Put plainly: Cytotoxicity against human LNCAP cells expressing androgen receptor T877A point mutant assessed as reduction in cell viability after 48 hrs by MTS assay. The test is classed as functional, cell-based. In a few lines: as §2
The next test relates to CWR22R. The test is described as follows: Cytotoxicity against human 22Rv1 cells expressing full length androgen receptor H875Y point mutant assessed as reduction in cell viability after 48 hrs by MTS assay. The test is classed as functional, cell-based. To be noted: 22Rv1, 48 h. A digest of the protocol: as §2
Test [6] concerns Quadruplex DNA. Put plainly: Stabilization of AR G-quadruplex oligonucleotide in human 22Rv1 cells assessed as reduction in AR-FL protein level at IC50 after 48 hrs by Western immunoblot assay. The test is classed as cell-based. For orientation: Immunoblotting shows a protein as a band on a membrane.
For test [7], the system named is Quadruplex DNA. The test is described as follows: Stabilization of AR G-quadruplex oligonucleotide in human 22Rv1 cells assessed as reduction in AR-VS protein level at IC50 after 48 hrs by Western immunoblot assay. The test is classed as cell-based.
The subject of test [8] is Quadruplex DNA. The test is described as follows: Stabilization of AR G-quadruplex oligonucleotide in human LNCAP cells assessed as reduction in AR mRNA expression at IC50 by RT-PCR analysis. The class given is cell-based. To be noted: TDE = time-dependent effect. In a few lines: (§3)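 Cells grown in RPMI-1640 with 10% fetal calf serum, 37 °C, 5% CO2, treated at an equitoxic concentration. Transcripts quantified by TaqMan real-time RT-PCR, normalized to RNaseP, expressed as relative quantity versus untreated cells (calibrator) by the 2−ΔΔCt method.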

For test [9], the system named is Quadruplex DNA. Put plainly: Stabilization of AR G-quadruplex oligonucleotide in human 22Rv1 cells assessed as reduction in AR mRNA expression at IC50 by RT-PCR analysis. The class given is cell-based. To be noted: TDE = time-dependent effect.
Test [10] deals with Quadruplex DNA. Put plainly: Stabilization of AR G-quadruplex oligonucleotide in human LNCAP cells assessed as reduction in basal AR mRNA expression at IC50 after 6 to 72 hrs by RT-PCR analysis. The class given is cell-based. In a few lines:
as §3

Test [11] relates to Quadruplex DNA. The test is described as follows: Stabilization of AR G-quadruplex oligonucleotide in human 22Rv1 cells assessed as reduction in basal AR mRNA expression at IC50 after 6 to 72 hrs by RT-PCR analysis. The test is classed as cell-based. A digest of the protocol: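 Transcripts quantified by TaqMan real-time PCR with RNaseP as normalizer; relative quantity versus untreated cells by the 2−ΔΔCt method. Panel genes measured with a 92-gene cancer-mechanism TaqMan array.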

Test [12] deals with Quadruplex DNA. Put plainly: Stabilization of AR G-quadruplex oligonucleotide in human LNCAP cells assessed as reduction in AR-FL protein level by immunoblotting assay. The test is classed as cell-based. A digest of the protocol:
(§4)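 Lysate proteins immunoblotted. Vinculin or β-actin used as loading control, peroxidase-linked secondary antibodies, ECL chemiluminescent detection, autoradiography, densitometric scan. Untreated cells received DMSO.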

The test system of test [13] is Quadruplex DNA. Put plainly: Stabilization of AR G-quadruplex oligonucleotide in human 22Rv1 cells assessed as reduction in AR-FL protein level by immunoblotting assay. The test is classed as cell-based.
The test system of test [14] is Quadruplex DNA. The test is described as follows: Stabilization of AR G-quadruplex oligonucleotide in human 22Rv1 cells assessed as reduction in AR-Vs protein level by immunoblotting assay. The class given is cell-based.
Test [15] relates to Quadruplex DNA. Put plainly: Stabilization of AR G-quadruplex oligonucleotide in human LNCAP cells assessed as reduction in PSA protein level by immunoblotting assay. The test is classed as cell-based. In a few lines:
as §4

The values below come from ChEMBL document CHEMBL4411261, “Down-Regulation of the Androgen Receptor by G-Quadruplex Ligands Sensitizes Castration-Resistant Prostate Cancer Cells to Enzalutamide” (J Med Chem, 2018).

Each structure is given as a SMILES string. The source made the active and inactive calls. The rule behind the calls is not given here.

Broadly, the ΔTm is the shift of the melting midpoint relative to a reference. In general, Kd refers to the constant that tells how readily two partners part at equilibrium. The low end stands for tighter binding, the high end for weaker binding. What is called IC50 is the point on the concentration scale where inhibition reaches its midpoint.

Turning to `CN(C)CCN1C(=O)c2ccc3c4c(c(NCCc5ccc(O)c(CN(C)C)c5)cc(c24)C1=O)C(=O)N(CCN(C)C)C3=O`, the ΔTm was 7.2 °C with Quadruplex DNA [1], 10 °C with Quadruplex DNA [2] and less than 0.1 °C in test [3]. In addition, the dissociation constant Kd at Quadruplex DNA [4] was found to be 34.2 nM. The same compound had an RBA in the test with Quadruplex DNA [5] of 52%. For the same compound, the half-maximal inhibitory concentration (IC50) in the test on PNT1A was determined as 350 nM; in the test with DU-145, 300 nM; with PC-3, 320 nM; with LNCaP, 390 nM; in the test on CWR22R, 100 nM. The result in the test with Quadruplex DNA [6] and in the test on Quadruplex DNA [7] was Active.

On to `CN1CCN(c2cc3c4c(c(NCCO)cc5c4c2C(=O)N(CCO)C5=O)C(=O)N(CCO)C3=O)CC1`, for which the results for the ΔTm (with Quadruplex DNA [1]; in the test with Quadruplex DNA [2]; in test [3]) were 0.1 °C, 0.4 °C and less than 0.1 °C, respectively. Besides, the concentration for half-maximal inhibition (IC50) in the test with PNT1A was 7070 nM; with DU-145 it was more than 10000 nM; with PC-3, more than 10000 nM; with LNCaP, more than 10000 nM; in the test on CWR22R, 7670 nM. The Activity entry with Quadruplex DNA [8] and in the test with Quadruplex DNA [9] was “Tde” in each case. Also, the result with Quadruplex DNA [10], in the test with Quadruplex DNA [11], with Quadruplex DNA [12], in the test with Quadruplex DNA [13], in the test with Quadruplex DNA [14] and in the test with Quadruplex DNA [15] was inactive.

Take `CN(C)CCN1C(=O)c2ccc3c4c(c(C#Cc5ccc(CN(C)C)c(O)c5)cc(c24)C1=O)C(=O)N(CCN(C)C)C3=O`: the results for the shift in melting temperature (ΔTm) (in the test with Quadruplex DNA [1]; in the test with Quadruplex DNA [2]; in test [3]) were 5.6 °C, 9 °C and less than 0.1 °C, respectively. In addition, the affinity at Quadruplex DNA [4], expressed as Kd, was 21.4 nM. Also, the RBA with Quadruplex DNA [5] worked out at 84%. Moreover, the IC50 with PNT1A turned out to be 130 nM; in the test on DU-145, 550 nM; in the test on PC-3 it was 340 nM; in the test on LNCaP, 590 nM; with CWR22R, 970 nM.

As to `CN(C)CCCNc1cc2c3c(ccc4c3c1C(=O)N(CCCN(C)C)C4=O)C(=O)N(CCCN(C)C)C2=O`, the ΔTm is 11 °C with Quadruplex DNA [1], 13 °C in the test on Quadruplex DNA [2] and 5.1 °C in test [3]. This compound also had a Kd on Quadruplex DNA [4] of 41.2 nM. In addition, the RBA in the test on Quadruplex DNA [5] amounted to 43%. The IC50 was determined as 590 nM in the test on PNT1A; 3880 nM in the test on DU-145; 6320 nM in the test with PC-3; 3400 nM with LNCaP; 2430 nM with CWR22R.

For the compound `CN(C)CCCN1C(=O)c2ccc3c4c(c5[nH]c(=O)c(=O)[nH]c5c(c24)C1=O)C(=O)N(CCCN(C)C)C3=O`, the ΔTm was 3.6 °C in the test with Quadruplex DNA [1], 6 °C in the test on Quadruplex DNA [2] and less than 0.1 °C in test [3]. The Kd on Quadruplex DNA [4] amounted to 38.3 nM. In the test on Quadruplex DNA [5], this compound gave an RBA of 47%. The IC50 in the test with PNT1A is 1370 nM; in the test with DU-145 it was more than 10000 nM; with PC-3, more than 10000 nM; with LNCaP it was 10300 nM; with CWR22R it was more than 10000 nM.

With `CN(C)CCN1C(=O)c2ccc3c4c(c(NCC(=O)Nc5ccc(O)c(CO)c5)cc(c24)C1=O)C(=O)N(CCN(C)C)C3=O`, the figures for the ΔTm (in the test with Quadruplex DNA [1]; in the test on Quadruplex DNA [2]; in test [3]) were 4.5 °C, 9.3 °C and less than 0.1 °C, respectively. This compound gave a Kd at Quadruplex DNA [4] of 43.9 nM. Further, the RBA in the test on Quadruplex DNA [5] was found to be 41%. Further, the IC50 with PNT1A is 1440 nM; in the test with DU-145 it was more than 10000 nM; in the test on PC-3 it was more than 10000 nM; in the test on LNCaP, 3040 nM; in the test on CWR22R it was 3690 nM.

`CN(C)CCCN1C(=O)c2ccc3c4c(c(NCCCCNc5cc6c7c(ccc8c7c5C(=O)N(CCCN(C)C)C8=O)C(=O)N(CCCN(C)C)C6=O)cc(c24)C1=O)C(=O)N(CCCN(C)C)C3=O`: the ΔTm in the test with Quadruplex DNA [1] worked out at 11.3 °C; in the test on Quadruplex DNA [2] it was 19.7 °C; in test [3], 1.9 °C. On Quadruplex DNA [4], this compound yielded a Kd of 92.5 nM. Further, the RBA with Quadruplex DNA [5] stood at 19%. Moreover, the IC50 is 2480 nM in the test with PNT1A; 3390 nM with DU-145; 10100 nM in the test with PC-3; 1930 nM in the test on LNCaP; more than 10000 nM with CWR22R.

Regarding `CN(C)CCCN1C(=O)c2ccc3c4c(c(NCCCCCCCNc5cc6c7c(ccc8c7c5C(=O)N(CCCN(C)C)C8=O)C(=O)N(CCCN(C)C)C6=O)cc(c24)C1=O)C(=O)N(CCCN(C)C)C3=O`, the values for the ΔTm (with Quadruplex DNA [1]; in the test on Quadruplex DNA [2]; in test [3]) were 8.3 °C, 17 °C and 1 °C, respectively. The Kd at Quadruplex DNA [4] turned out to be 182 nM. For the same compound, in the test with Quadruplex DNA [5], the RBA is 10%. The IC50 was 1890 nM in the test on PNT1A; 2190 nM with DU-145; more than 10000 nM in the test on PC-3; 6560 nM in the test with LNCaP; 3450 nM in the test with CWR22R.
